Values after ≈ are worked out from the molar mass of the structure shown.
Legend:
[1] = Cytotoxicity against human XF498 cell line; type: cell-based; conditions: XF498 cells, read-out: ED50 (the source's name)
[2] = system: Pseudomonas aeruginosa; assay: Antibacterial activity against […] Pseudomonas aeruginosa 1592E; type: functional
How it was run: (§1)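 Agar dilution MIC: Mueller Hinton agar plates containing 17 serial dilutions of sample (final 25 to 0.002 μg/mL), meropenem and imipenem as standards. Strains grown 18 h at 37 °C in Fleisch extract broth (10% horse serum for some strains), spotted onto plates by automatic inoculator; MIC read after 18 h incubation.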

[3] = system: Pseudomonas aeruginosa; assay: Antibacterial activity against […] Pseudomonas aeruginosa 1771M; type: functional; how it was run: as §1
[4] = system: Klebsiella aerogenes; assay: Antibacterial activity against […] Klebsiella aerogenes 1522E; type: functional; how it was run: as §1
[5] = system: Escherichia coli; assay: Antibacterial activity against […] Escherichia coli DC0; type: functional; how it was run: as §1
[6] = Cytotoxicity against human HCT15 cell line; type: cell-based; conditions: HCT-15 cells, read-out: ED50 (the source's name)
[7] = system: Klebsiella oxytoca; assay: Antibacterial activity against […] Klebsiella oxytoca 1082E; type: functional; how it was run: as §1
[8] = system: Pseudomonas aeruginosa; assay: Antibacterial activity against […] Pseudomonas aeruginosa 9027; type: functional; how it was run: as §1
[9] = system: Staphylococcus aureus; assay: Antibacterial activity against methicillin-resistant Staphylococcus aureus 285; type: functional; how it was run: as §1
[10] = system: Salmonella typhimurium; assay: Antibacterial activity against […] Salmonella Typhimurium; type: functional, Salmonella enterica subsp. enterica serovar Typhimurium; conditions: Salmonella enterica; how it was run: as §1
[11] = system: Escherichia coli; assay: Antibacterial activity against […] Escherichia coli 078; type: functional; how it was run: as §1
[12] = system: Streptococcus pyogenes; assay: Antibacterial activity against methicillin-resistant Streptococcus pyogenes 77A; type: functional; how it was run: as §1
[13] = system: Enterococcus faecium; assay: Antibacterial activity against […] Streptococcus faecium MD8b; type: functional; how it was run: as §1
[14] = system: Staphylococcus aureus; assay: Antibacterial activity against methicillin-resistant Staphylococcus aureus SG511; type: functional; how it was run: as §1
[15] = system: Escherichia coli; assay: Antibacterial activity against […] Escherichia coli 1507E; type: functional; how it was run: as §1
[16] = system: Escherichia coli; assay: Antibacterial activity against […] Escherichia coli TEM; type: functional; how it was run: as §1
[17] = system: Staphylococcus aureus; assay: Antibacterial activity against methicillin-resistant Staphylococcus aureus 503; type: functional; how it was run: as §1
[18] = Cytotoxicity against human SK-OV-3 cell line; type: cell-based; conditions: SK-OV-3 cells, read-out: ED50 (the source's name)
[19] = system: Enterobacter cloacae; assay: Antibacterial activity against […] Enterobacter cloacae 1321E; type: functional; how it was run: as §1
[20] = Cytotoxicity against human A549 cell line; type: cell-based; conditions: A549 cells, read-out: ED50 (the source's name)
[21] = system: Enterobacter cloacae; assay: Antibacterial activity against […] Enterobacter cloacae P99; type: functional; how it was run: as §1
[22] = Cytotoxicity against human SK-MEL-2 cell line; type: cell-based; conditions: SK-MEL-2 cells, read-out: ED50 (the source's name)
[23] = system: Escherichia coli; assay: Antibacterial activity against […] Escherichia coli DC2; type: functional; how it was run: as §1
[24] = system: Pseudomonas aeruginosa; assay: Antibacterial activity against […] Pseudomonas aeruginosa 1771; type: functional; how it was run: as §1
[25] = system: Streptococcus pyogenes; assay: Antibacterial activity against methicillin-resistant Streptococcus pyogenes 308A; type: functional; how it was run: as §1

## O=C1N[C@@H](c2c[nH]c3ccccc23)CN=C1c1c[nH]c2ccccc12
[1]
  CC50: 17.1 µg/mL (≈ 52.1 µM)
[2]
  MIC: 25 µg/mL (≈ 76.1 µM)
[3]
  MIC: > 25 µg/mL
[4]
  MIC: > 25 µg/mL
[5]
  MIC: > 25 µg/mL
[6]
  CC50: 4.1 µg/mL (≈ 12.5 µM)
[7]
  MIC: > 25 µg/mL
[8]
  MIC: > 25 µg/mL
[9]
  MIC: > 25 µg/mL
[10]
  MIC: > 25 µg/mL
[11]
  MIC: > 25 µg/mL
[12]
  MIC: 25 µg/mL (≈ 76.1 µM)
[13]
  MIC: > 25 µg/mL
[14]
  MIC: > 25 µg/mL
[15]
  MIC: > 25 µg/mL
[16]
  MIC: > 25 µg/mL
[17]
  MIC: > 25 µg/mL
[18]
  CC50: 11.5 µg/mL (≈ 35 µM)
[19]
  MIC: > 25 µg/mL
[20]
  CC50: 8.3 µg/mL (≈ 25.3 µM)
[21]
  MIC: > 25 µg/mL
[22]
  CC50: 5 µg/mL (≈ 15.2 µM)
[23]
  MIC: > 25 µg/mL
[24]
  MIC: 25 µg/mL (≈ 76.1 µM)
[25]
  MIC: 25 µg/mL (≈ 76.1 µM)

## O=C1NC[C@@H](c2c[nH]c3ccccc23)N=C1c1c[nH]c2ccccc12
[1]
  CC50: 24.1 µg/mL (≈ 73.4 µM)
[2]
  MIC: 25 µg/mL (≈ 76.1 µM)
[3]
  MIC: > 25 µg/mL
[4]
  MIC: > 25 µg/mL
[5]
  MIC: > 25 µg/mL
[6]
  CC50: 4.79 µg/mL (≈ 14.6 µM)
[7]
  MIC: > 25 µg/mL
[8]
  MIC: > 25 µg/mL
[9]
  MIC: > 25 µg/mL
[10]
  MIC: > 25 µg/mL
[11]
  MIC: > 25 µg/mL
[12]
  MIC: > 25 µg/mL
[13]
  MIC: > 25 µg/mL
[14]
  MIC: > 25 µg/mL
[15]
  MIC: > 25 µg/mL
[16]
  MIC: > 25 µg/mL
[17]
  MIC: > 25 µg/mL
[18]
  CC50: 12.6 µg/mL (≈ 38.4 µM)
[19]
  MIC: > 25 µg/mL
[20]
  CC50: 11.7 µg/mL (≈ 35.6 µM)
[21]
  MIC: > 25 µg/mL
[22]
  CC50: 13.7 µg/mL (≈ 41.7 µM)
[23]
  MIC: > 25 µg/mL
[24]
  MIC: 25 µg/mL (≈ 76.1 µM)
[25]
  MIC: > 25 µg/mL

## O=C1NC[C@@H](c2c[nH]c3ccccc23)N[C@H]1c1c[nH]c2cc(Br)ccc12
[1]
  CC50: 9.74 µg/mL (≈ 23.8 µM)
[2]
  MIC: > 25 µg/mL
[3]
  MIC: > 25 µg/mL
[4]
  MIC: > 25 µg/mL
[5]
  MIC: > 25 µg/mL
[6]
  CC50: > 10 µg/mL
[7]
  MIC: > 25 µg/mL
[8]
  MIC: > 25 µg/mL
[9]
  MIC: > 25 µg/mL
[10]
  MIC: > 25 µg/mL
[11]
  MIC: > 25 µg/mL
[12]
  MIC: > 25 µg/mL
[13]
  MIC: > 25 µg/mL
[14]
  MIC: > 25 µg/mL
[15]
  MIC: > 25 µg/mL
[16]
  MIC: > 25 µg/mL
[17]
  MIC: > 25 µg/mL
[18]
  CC50: 5.67 µg/mL (≈ 13.9 µM)
[19]
  MIC: > 25 µg/mL
[20]
  CC50: 9.67 µg/mL (≈ 23.6 µM)
[21]
  MIC: > 25 µg/mL
[22]
  CC50: > 10 µg/mL
[23]
  MIC: > 25 µg/mL
[24]
  MIC: > 25 µg/mL
[25]
  MIC: 25 µg/mL (≈ 61.1 µM)

## O=C1N[C@H](c2c[nH]c3ccccc23)CN[C@H]1c1c[nH]c2cc(Br)ccc12
[1]
  CC50: > 10 µg/mL
[6]
  CC50: > 10 µg/mL
[18]
  CC50: 4.92 µg/mL (≈ 12 µM)
[20]
  CC50: > 10 µg/mL
[22]
  CC50: > 10 µg/mL

## O=C1NC[C@@H](c2c[nH]c3cc(Br)ccc23)N[C@H]1c1c[nH]c2ccccc12
[1]
  CC50: 6.8 µg/mL (≈ 16.6 µM)
[2]
  MIC: 25 µg/mL (≈ 61.1 µM)
[3]
  MIC: > 25 µg/mL
[4]
  MIC: > 25 µg/mL
[5]
  MIC: > 25 µg/mL
[6]
  CC50: 6.3 µg/mL (≈ 15.4 µM)
[7]
  MIC: > 25 µg/mL
[8]
  MIC: > 25 µg/mL
[9]
  MIC: > 25 µg/mL
[10]
  MIC: > 25 µg/mL
[11]
  MIC: > 25 µg/mL
[12]
  MIC: > 25 µg/mL
[13]
  MIC: > 25 µg/mL
[14]
  MIC: > 25 µg/mL
[15]
  MIC: > 25 µg/mL
[16]
  MIC: > 25 µg/mL
[17]
  MIC: > 25 µg/mL
[18]
  CC50: 6 µg/mL (≈ 14.7 µM)
[19]
  MIC: > 25 µg/mL
[20]
  CC50: 4.2 µg/mL (≈ 10.3 µM)
[21]
  MIC: > 25 µg/mL
[22]
  CC50: 7.1 µg/mL (≈ 17.3 µM)
[23]
  MIC: > 25 µg/mL
[24]
  MIC: 25 µg/mL (≈ 61.1 µM)
[25]
  MIC: 25 µg/mL (≈ 61.1 µM)

## O=C1NC[C@@H](c2c[nH]c3ccccc23)N[C@H]1c1c[nH]c2ccccc12
[1]
  CC50: > 10 µg/mL
[6]
  CC50: > 10 µg/mL
[18]
  CC50: 9.64 µg/mL (≈ 29.2 µM)
[20]
  CC50: > 10 µg/mL
[22]
  CC50: > 10 µg/mL

## O=C1N[C@H](c2c[nH]c3cc(Br)ccc23)CN[C@H]1c1c[nH]c2ccccc12
[1]
  CC50: 19.1 µg/mL (≈ 46.7 µM)
[2]
  MIC: 25 µg/mL (≈ 61.1 µM)
[3]
  MIC: > 25 µg/mL
[4]
  MIC: > 25 µg/mL
[5]
  MIC: > 25 µg/mL
[6]
  CC50: 6.3 µg/mL (≈ 15.4 µM)
[7]
  MIC: > 25 µg/mL
[8]
  MIC: > 25 µg/mL
[9]
  MIC: > 25 µg/mL
[10]
  MIC: > 25 µg/mL
[11]
  MIC: > 25 µg/mL
[12]
  MIC: > 25 µg/mL
[13]
  MIC: > 25 µg/mL
[14]
  MIC: > 25 µg/mL
[15]
  MIC: > 25 µg/mL
[16]
  MIC: > 25 µg/mL
[17]
  MIC: > 25 µg/mL
[18]
  CC50: 12.1 µg/mL (≈ 29.6 µM)
[19]
  MIC: > 25 µg/mL
[20]
  CC50: 7.5 µg/mL (≈ 18.3 µM)
[21]
  MIC: > 25 µg/mL
[22]
  CC50: 13.1 µg/mL (≈ 32 µM)
[23]
  MIC: > 25 µg/mL
[24]
  MIC: 25 µg/mL (≈ 61.1 µM)
[25]
  MIC: > 25 µg/mL

Reference: ChEMBL document CHEMBL1138404, “Bisindole alkaloids of the topsentin and hamacanthin classes from a marine sponge Spongosorites sp” (J Nat Prod, 2007)
